# High-throughput results: PubChem BioAssay, Broad Institute
# Only some compounds are listed: those with a hit (about 3.5% of all), similar ones and a draw of the others.
# esBAF inh: SWI/SNF esBAF complex inhibition | mouse ES cells, Bmi1-luciferase knock-in reporter, 24 h; 100% = twice the neutral-well signal | reporter increase, % at 12.5 µM | 350,000 compounds, 2% hits | AID 602393; in the data active = activation above about 40%;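 also: 0% = median of the plate's neutral control wells and 100% = double that signal; a rise in the Bmi1 reporter signal indicates esBAF inhibition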
# MITF TRPM1 HTS: increases MITF-driven TRPM1 promoter luciferase signal | 300,000 compounds, 0.75% hits | SK-MEL-5 TRPM1-promoter luciferase, 24 h; % of positive control, neutral wells = 0 | activation, % at 12.5 µM;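 active = mean activation of at least 80% with every replicate also reaching 80%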;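 also: 0% = neutral control wells and 100% = parthenolide positive control wells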
# ERAP1 HTS inh: ERAP1 (human) enzyme inhibition. recombinant ERAP1, Leu-AMC fluorescence, 60 min. Q9NZ08. 340,000 compounds, 0.15% hits. AID 652197. inhibition, % at 10.7 µM;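 active = mean replicate inhibition of at least 30%, or all replicates individually reaching that 30% level; inactive = mean below 30% and not every replicate reaching it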;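 also: 0% = neutral control wells and 100% = L-leucinethiol positive control wells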
# Target sequence (Q9NZ08 whole entry, looked up): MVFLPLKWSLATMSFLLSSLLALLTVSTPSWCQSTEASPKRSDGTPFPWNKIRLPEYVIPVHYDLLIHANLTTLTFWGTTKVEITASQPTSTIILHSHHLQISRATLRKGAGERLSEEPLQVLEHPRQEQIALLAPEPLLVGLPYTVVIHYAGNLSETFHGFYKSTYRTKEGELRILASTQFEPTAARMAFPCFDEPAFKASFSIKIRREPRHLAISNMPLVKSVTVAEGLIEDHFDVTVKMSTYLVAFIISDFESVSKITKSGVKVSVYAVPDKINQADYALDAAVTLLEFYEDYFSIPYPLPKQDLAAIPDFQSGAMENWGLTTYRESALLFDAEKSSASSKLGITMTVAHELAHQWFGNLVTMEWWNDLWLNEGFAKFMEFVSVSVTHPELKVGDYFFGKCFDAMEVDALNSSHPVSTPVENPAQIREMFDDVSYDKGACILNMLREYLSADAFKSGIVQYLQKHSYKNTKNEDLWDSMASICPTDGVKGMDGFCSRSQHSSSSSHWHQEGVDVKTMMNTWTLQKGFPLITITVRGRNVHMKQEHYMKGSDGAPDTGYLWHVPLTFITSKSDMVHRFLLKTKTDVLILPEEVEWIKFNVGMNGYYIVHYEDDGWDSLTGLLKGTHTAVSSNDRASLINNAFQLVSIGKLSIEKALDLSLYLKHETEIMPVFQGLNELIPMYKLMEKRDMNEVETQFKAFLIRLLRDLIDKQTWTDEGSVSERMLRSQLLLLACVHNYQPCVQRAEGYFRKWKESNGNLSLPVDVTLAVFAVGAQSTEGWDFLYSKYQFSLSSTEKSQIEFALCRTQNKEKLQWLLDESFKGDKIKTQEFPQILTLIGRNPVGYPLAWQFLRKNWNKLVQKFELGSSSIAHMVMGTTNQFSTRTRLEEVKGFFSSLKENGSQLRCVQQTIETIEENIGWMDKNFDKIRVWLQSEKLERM
# Wnt act: Wnt/beta-catenin pathway activation; activation, % at 9.35 µM; Wnt/beta-catenin reporter cell assay, activator, plate reader; 300,000 compounds, 1.2% hits; in the data active = activation above about 30%, passing the limit was not always enough;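 also: 0% = neutral control wells and 100% = positive control wells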
# Env fusion inh: blocks HIV Env-driven cell-cell fusion | HeLa-JRFL Env/CEM21 cell fusion, luciferase | 360,000 compounds, 1.1% hits | inhibition, % at 12.3 µM | AID 651610;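 active = mean replicate inhibition score of at least 50 and every replicate individually at or above 50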;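 also: 0% = plate neutral controls and 100% = maraviroc near 300 nM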
# Cneo AK release: Cryptococcus neoformans lysis via adenylate kinase release; C. neoformans lysis, adenylate kinase release luminescence, 4 h; normalised: neutral wells 0, clomiphene wells 100; lysis activity, % at 15 µM; 360,000 compounds, 0.2% hits; AID 651654;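 active = mean lysis activity across replicates of at least 80%, whatever share of replicates individually reach that level; inactive = mean lysis activity below 80%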
#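 Assay system: log-phase C. neoformans yeast / Quantity: yeast cell density of 5 × 10^6 cells/mL / Medium: fresh YPD growth medium / Compound: single dose / Timing: static 4 h at 37 °C with compound, 1 h detection / Measured by: adenylate kinase release luminescence / Read-out: lysis from increased AK signal / Benchmarks: Clomiphene as positive lysis control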
# * = called active by the depositor; u = inconclusive; x = not tested or not shown; ! = a repeat was not active; [ ] = remark or other dose.
SMILES,esBAF inh,MITF TRPM1 HTS,ERAP1 HTS inh,Wnt act,Env fusion inh,Cneo AK release
COc1ccc2c3c([nH]c2c1)[C@H](CO)N(C(=O)C1CCCCC1)CC31CCN(C(=O)NC(C)C)CC1,x,x,0.1,x,x,x
O=C(Nc1nnc(SCc2ccc(F)cc2)s1)c1ccc2ncsc2c1,x,9.9,6.4,9.8,-54.7,x
Cc1noc(C)c1NC(=O)N(C)C[C@H]1Oc2c(NC(=O)C3CC3)cccc2C(=O)N([C@@H](C)CO)C[C@H]1C,1.3,x,1.5,x,0.0[16.7 µM],2.6
O=C(Nc1ccc(N2CCCCC2)cc1)c1ccc(F)cc1,-1.3,x,x,8.3,x,-4.3
N#Cc1c(-c2ccc(Cl)cc2)ccn2nc(C3CCCCC3)nc12,x,90.1*,x,25.6,-100.7,4.8
Cc1ccc(OCCCSc2ncccn2)cc1C,69.9*,u,x,x,-36.7,0.0
COC(=O)C[C@@H]1CC[C@@H]2[C@H](COc3ccc(NS(=O)(=O)c4ccc(F)cc4)cc3C(=O)N2C)O1,-5.2,x,x,x,-10.3[16.7 µM],-0.8
CN(C)S(=O)(=O)NCCNC(=O)c1cc(OCC(F)(F)F)ccc1OCC(F)(F)F,x,6.3,1.6,-7.2,1.7,x
Brc1ccc(-c2csc(N/N=C/c3ccco3)n2)cc1,u,55.7,-0.5,38.3*,-23.1,0.1
c1ccc(OCCOc2ncnc3sccc23)cc1,x,40.7,x,41.5*,-35.0,0.2
COc1ccc(Cc2nc3ccc(C(=O)NCCn4cccn4)cc3o2)cc1,-5.1,17.9,1.5,9.9,-1.1,0.9
FC(F)Sc1ccc(NC(=S)NC2CCCCC2)cc1,50.5*,69.2,x,x,-64.9,1.9
COCC#Cc1ccc([C@H]2[C@@H](CO)N3CCCCN(Cc4cccnc4)C[C@@H]23)cc1,x,x,-1.6,x,x,0.1
O=C(/C=C/c1cccs1)Nc1sc2c(c1C(=O)O)CCCC2,61.7*,-6.4,2.5,13.6,-4.2,1.1
CN1CCN(/N=C/c2ccc(N(C)c3ccccc3)cc2)CC1,-3.7,-1.4,-4.0,-1.3,5.0,4.5
Clc1cccc(NCc2cn3cccnc3n2)c1,19.5,13.4,3.4,2.8,-9.7,-1.2
O=C(OCC(=O)c1ccc(Br)s1)c1ccc(O)cc1,75.8*,40.1,3.5,42.8*,x,-3.0
CCn1c(SCc2nc3ccccc3s2)nnc1-c1cccs1,50.4*,24.1,x,x,x,-0.8
COCC(=O)Nc1ccc2c(c1)[C@H]1C[C@H](CC(=O)N3CCOCC3)O[C@H](CO)[C@H]1O2,-3.2,x,3.9,x,-14.2[16.7 µM],57.6
COCC(=O)N1CC2(C1)[C@H](c1ccc(C3=CCCC3)cc1)[C@@H](CO)N2C(=O)COC,x,x,0.1,x,x,x
CCS(=O)(=O)N1Cc2ccccc2CC1C(=O)Nc1nccs1 (stereo unspecified),43.7*,29.2,2.0,25.8,-5.1,x
CC(C)(C)c1ccc(/C=C/C(=O)N2CCc3ccccc3C2)cc1,-1.2,10.4,6.6,-0.8,x,-8.4
Cc1cc(C(=O)NC2CCCCCCC2)ccc1[N+](=O)[O-],66.2*,x,1.9,48.0*,-54.6,-1.8
Cc1ccc(NC(=O)c2ccccc2)cc1,u,x,x,x,-126.2,-3.4
O=C(Nc1ccc(F)c(Cl)c1)c1ccc2sc([C@H]3C[C@H](O)[C@@H](CO)O3)nc2c1,62.2*,x,1.5,-2.6,44.4,-3.2
SMILES,esBAF inh,MITF TRPM1 HTS,ERAP1 HTS inh,Wnt act,Env fusion inh,Cneo AK release
Cc1cnc(C(=O)Nc2ccc(F)c(F)c2)cn1,61.8*,79.2,x,x,x,-1.2
COc1ccc(-c2cn(CC[C@H]3CC[C@H](NS(=O)(=O)c4ccccc4C)[C@H](CO)O3)nn2)cc1,16.5,x,0.5,x,72.8*[16.7 µM],0.3
CCCOc1ccc(-c2nnc(N)s2)cc1,u,59.9,x,36.0*,-130.0,-6.3
CC(C)COC(=O)N(C)C[C@H]1OCc2ccccc2-c2c(n(C)c3ccccc23)C(=O)N([C@H](C)CO)C[C@@H]1C,1.3,x,1.0,x,61.8*[16.7 µM],4.7
C[C@@H]1CN([C@@H](C)CO)C(=O)c2cccc(N(C)C)c2O[C@H]1CN(C)Cc1ccc2c(c1)OCO2,1.2,x,-2.6,x,-21.1[16.7 µM],-0.7
CO[C@H]1CN(C)C(=O)c2cc(NC(=O)C3CCOCC3)ccc2OC[C@@H](C)N(Cc2nccs2)C[C@H]1C,-5.1,x,-0.3,x,x,1.7
Cc1cccc(-c2nnc(SCc3ccccc3)o2)c1,62.5*,44.2,x,42.5*,-84.6,-1.8
COc1ccc(Cl)cc1C(=O)Nn1cnc2ccccc2c1=O,5.3,3.4,1.1,-1.2,x,8.1
C/C(=N\NC(=O)c1ccc2ccccc2c1)c1cccs1,5.0,38.4,-1.6,41.5*,-151.6,-9.4
[O-][n+]1c(/C=C/c2ccccc2)ccc2ccccc21,0.7,20.7,1.1,36.9*,-106.0,-8.4
CCCNC(=O)C[C@H]1C[C@H]2c3cc(NC(=O)CC4CC4)ccc3O[C@H]2[C@@H](CO)O1,-1.7,x,0.7,x,x,6.5
C[C@@H]1CCCCO[C@H](CN(C)Cc2ccccc2)[C@@H](C)CN([C@H](C)CO)C(=O)c2cc(NC(=O)Nc3ccc(F)cc3)ccc2O1,6.4,x,2.3,x,-1.1[16.7 µM],4.0
O=C(Nc1nccs1)c1ccc(COc2ccc(Cl)cc2)o1,x,16.9,x,x,x,x
Cc1cc(/C=C2\SC(=S)NC2=O)c(C)n1-c1cccc(O)c1,x,68.8,-0.9,35.8*,-170.3,x
N#Cc1c(F)cccc1N1CCC(C#N)CC1,x,-13.9,x,-2.2,64.0*,x
Cc1nc2ccc(NC(=O)c3cc(S(=O)(=O)N(C)c4ccccc4)ccc3Cl)cc2s1,x,-6.6,x,x,87.4*,x
Cc1ccc(-c2cc(N)n(-c3ccc(F)cc3)n2)cc1,x,100.2*,3.8,9.4,-27.5,x
COc1ccc(N(C(=O)c2ccc(S(=O)(=O)N3CCCC3)cc2)C2C=CS(=O)(=O)C2)cc1 (stereo unspecified),6.0,-10.1,-3.2,39.8*,4.6,-1.3
Cc1cc(-c2nc3cccnc3s2)ccc1NS(=O)(=O)c1cccs1,44.9*,x,-55.7,25.0,x,1.4
O=C(CC1Nc2ccccc2NC1=O)Nc1ccc2c(c1)OCO2 (stereo unspecified),46.7*,1.8,-0.4,1.4,-28.6,x
Cc1cc2nc(-c3ccccc3)c(Cc3cccc(F)c3)n2c(C)c1Br,10.1,x,0.6,0.6,73.9*,11.6
C[C@@H]1CN([C@H](C)CO)C(=O)c2cc(NC(=O)CCN3CCOCC3)ccc2O[C@@H]1CN(C)C(=O)Nc1ccc2c(c1)OCO2,2.2,x,-1.6,x,x,2.8
